Reference: ChEMBL document CHEMBL4138074, “(Indolylalkyl)piperidine carbamates as inhibitors of fatty acid amide hydrolase (FAAH)” (Medchemcomm, 2017)

Key:
[1] = molecular target: T1, Fatty-acid amide hydrolase 1 (Rattus norvegicus, UniProt P97612); assay: Inhibition of FAAH in rat brain microsomes assessed as reduction in enzyme-mediated 4-pyren-1-ylbutanoic acid release using N-(2-hydroxyethyl)-4-pyren-1-ylbutanamide as substrate incubated fro 60 mins by reversed phase HPLC method
T1 sequence (P97612 whole entry): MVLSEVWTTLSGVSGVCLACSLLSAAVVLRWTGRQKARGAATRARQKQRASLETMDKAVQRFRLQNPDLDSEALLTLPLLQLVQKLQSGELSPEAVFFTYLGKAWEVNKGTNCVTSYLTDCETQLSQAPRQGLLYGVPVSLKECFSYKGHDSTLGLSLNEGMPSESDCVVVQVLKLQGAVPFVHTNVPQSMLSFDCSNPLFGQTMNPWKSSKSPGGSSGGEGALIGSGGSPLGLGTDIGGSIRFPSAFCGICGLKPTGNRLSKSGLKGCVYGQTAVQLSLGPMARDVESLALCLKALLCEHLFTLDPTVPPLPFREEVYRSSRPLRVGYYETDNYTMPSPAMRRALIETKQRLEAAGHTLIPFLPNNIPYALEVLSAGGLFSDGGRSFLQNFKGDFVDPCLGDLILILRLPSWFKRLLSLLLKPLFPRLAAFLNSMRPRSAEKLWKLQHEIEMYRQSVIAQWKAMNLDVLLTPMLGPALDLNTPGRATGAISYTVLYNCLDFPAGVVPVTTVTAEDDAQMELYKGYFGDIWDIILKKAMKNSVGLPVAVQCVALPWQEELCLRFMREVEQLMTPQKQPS
In short: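 Rat brain microsomes as enzyme source; fluorogenic substrate N-(2-hydroxyethyl)-4-pyren-1-ylbutanamide, with Triton X-100 in the incubation buffer to solubilize substrate and stabilize the membrane-bound enzyme. Incubation 60 min. Released 4-pyren-1-ylbutanoic acid quantified by reversed-phase HPLC with fluorescence detection, using 6-pyren-1-ylhexanoic acid as internal standard. Product is compared with and without inhibitor. IC50 is the mean of at least two independent determinations.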

[2] = Metabolic stability in porcine blood plasma assessed as parent compound remaining incubated fro 30 mins by HPLC and MS-detection based method; type: ADME, cell-free, Sus scrofa; conditions: pig, read-out: Stability
In short: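 Porcine blood plasma incubation, 30 min. Remaining parent quantified by reversed-phase HPLC with MS detection and reported as percent remaining. Mean ± SD, n = 3 independent determinations.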

[3] = Metabolic stability in rat liver S9 fractions assessed as parent compound remaining in presence of NADPH incubated fro 30 mins by HPLC and MS-detection based method; type: ADME, subcellular, S9 fraction; conditions: read-out: Stability
In short: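 Compound incubated with rat liver S9 fraction plus cofactor NADPH for 30 min. Parent remaining measured by reversed-phase HPLC with MS detection and expressed as percent of parent. Mean ± SD of three independent determinations.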

Row | SMILES | IC50 [1] [nM] | remaining at 0.5 h [2] [%] | remaining at 0.5 h [3] [%]
1 | O=C(Oc1ccccc1)N1CCN(CCn2ccc3ccncc32)CC1 | 310 |  | 
2 | O=C(Oc1ccccc1)N1CCN(CCn2ccc3cccnc32)CC1 | 200 |  | 
3 | O=C(Oc1ccccc1)N1CCN(CCn2ccc3cnccc32)CC1 | 790 |  | 
4 | O=C(Oc1ccccc1)N1CCN(CCn2ccc3ccc(F)cc32)CC1 | 180 |  | 
5 | N#Cc1ccc2c(ccn2CCC2CCN(C(=O)Oc3ccccc3)CC2)c1 | 970 |  | 
6 | O=C(Oc1ccccc1)N1CCC(CCn2ccc3c(F)cccc32)CC1 | 110 |  | 
7 | O=C(Oc1ccccc1)N1CCC(CCn2ccc3ncccc32)CC1 | 1700 |  | 
8 | O=C(Oc1ccccc1)N1CCC(CCn2c3ccccc3c3ccccc32)CC1 | 410 |  | 
9 | CN(CCCCCn1ccc2ccc(F)cc21)C(=O)Oc1ccccc1 | 1600 | 93 | 65
10 | COc1ccc2c(ccn2CCC2CCN(C(=O)Oc3ccccc3)CC2)c1 | 360 |  | 

Now from value to compound:

Row | IC50 [1] [nM] | remaining at 0.5 h [2] [%] | remaining at 0.5 h [3] [%] | SMILES
11 | 46 | 93 | 82 | O=C(Oc1ccccc1)N1CCC(CCn2ccc3ccc(F)cc32)CC1
12 | 180 | 87 | 78 | O=C(Oc1ccccc1)N1CCC(CCCCn2ccc3ccccc32)CC1
13 | 130 |  |  | O=C(Oc1ccccc1)N1CCC(CCn2ccc3cc(F)ccc32)CC1
14 | 52 |  |  | O=C(Oc1ccccc1)N1CCC(CCn2ccc3cccc(F)c32)CC1
15 | 700 |  |  | Cc1ccc2c(ccn2CCC2CCN(C(=O)Oc3ccccc3)CC2)c1
16 | 570 | 93 | 80 | O=C(Oc1ccccc1)N1CCC(CCCn2ccc3ccccc32)CC1
17 | 9800 | 93 | 63 | O=C(Oc1ccccc1)N1CCC(Cn2ccc3ccccc32)CC1
18 | 410 |  |  | O=C(Oc1ccccc1)N1CCC(CCn2ccc3cc(Cl)ccc32)CC1
19 | 110 | 94 | 87 | O=C(Oc1ccccc1)N1CCC(CCn2ccc3ccccc32)CC1
